Reference: the RNAGym collection of RNA variant scans (doi:10.1126/science.aae0568)
Variants at the floor of the assay were thinned out.

B1: tRNA (parent)
chain: GUUCCGUUGGCGUAAUGGUAACGCGUCUCCCUCCUAAGGAGAAGACUGCGGGUUCGAGUCCCGUACGGAACG

Variants of: B1
Experiment: yeast fitness relative to wild type (ratio to wild type); higher = fitter; tRNA-Arg(CCU), competitive growth, 37 C, YPD
Outline: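 Changes in genotype frequencies gave Darwinian fitness relative to wild type. Frequencies were read by 100-nucleotide paired-end sequencing of gene amplicons before and after pooled Saccharomyces cerevisiae strains, carrying tRNA-Arg(CCU) gene variants at the native locus, were competed in YPD at 37°C for 24 hours in six replicates. A genotype was kept only with ≥ 100 starting reads, and estimates < 0.5 were set to 0.5.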

Variant | yeast fitness
GUUCCGUUGGCGUUAUGGUAACGCGUCUCCCUCCUAAGGAGAAGACUGCGGGUUGGAGUCGCGUAUGGAACG [A14U C55G C61G C66U] | ≤ 0.5
GUUCCGUUGGCGUUAUGGUAACGCGUCUCCUUCAUAAGGAGAAGACUGCGGGUUCGAGUCCCGAACGGAACG [A14U C31U C34A U64A] | ≤ 0.5
GUUCCGUUGGCGUUAUGGUAACGCGUCUCCCUACUAAGGAGCAGACUGCGGAUUCGAGUCCCGUACGGAACG [A14U C33A A42C G52A] | 0.515
GUUCCGUUGGCGUUAUGGUAACGCGUCUCCCUCCUAAGGAGAAGACUGCGGGUUCGAGUCCUGUACGGAACG [A14U C62U] | 0.616
GUUCCGUUGGCGUUAUGGUAACGCGUCUCUCUCCUAAGGAGAAGACUGCGGGUUCGAGACCCGUACGGAACG [A14U C30U U59A] | ≤ 0.5
GUUCCGUUGGCGUUAUAGUAACGCGUCUCCCUCCUAAGGAGAUGACUGCGGGUUCGAGUCCCGUACGGAACG [A14U G17A A43U] | ≤ 0.5
GUUCCGUUGGCGUUAUGGUAACGCGUCUCCCUCCUAAGGAGAAGACUGCGGGUUCGAGUACCGUACGGAACG [A14U C60A] | ≤ 0.5
GUUCCGUUGGCGUUAUGGUAACGCGUCUCCCUCCUAAGGAGAAGACUGCGGGUUCGAGUGCCGUACGGAACG [A14U C60G] | ≤ 0.5
GUUCCGUUGGCGUUAUGGUAACGCGUCUCCCUCAUAAGGAGAAGACUACGGGUUCGAGCCCCGUACGGAACG [A14U C34A G48A U59C] | 0.541
GUUCCGUUGGCGUUAUGGUAACGCGUCUCCCUCCUAAGGAGAAGACUGUGGGUUUGAGUCCCGUACGGAACG [A14U C49U C55U] | ≤ 0.5
GUUCCGUUGGCGUUAUAGUAAUGCGUCUCCCUCCUAAGGAGAAGACUGCGGGUUCGAGUCCCGUACGGAACG [A14U G17A C22U] | ≤ 0.5
GUUCCGUUGGCGUUAUGGUAACGCGUCUCCAUCCUAAGGAGAAGACUGCGGGUUCGAGUACCGUACGGAACG [A14U C31A C60A] | 0.514
GUUCCGUUGGCGUUAUGGUAACGCGUCUCCAUCCUAAGGAGAAGACUGCGGGUUCGAGUCCCGUACGGAACG [A14U C31A] | 0.544
GUUCCGUUGGCGUUAUGGUAACGCGUCUCCCUCCUAAGGAGAAGACUGCGGGUUCGAGUUCUGUACGGAGCG [A14U C60U C62U A70G] | ≤ 0.5
GUUCCGUUGGCGUUAUGGUAACGCGUCUCCCUCGUACGGAGAAGACUGCGGGUUCGAGUCCUGUACGGAACG [A14U C34G A37C C62U] | ≤ 0.5
GUUCCGUUGGCGUUAUGGUAACGCGUCUCCCUGCUAAGGAGAAGACUGCGGGUUCGAGUCCCGUACGGAACG [A14U C33G] | ≤ 0.5
GUUCCGUUGGCGUUAUGGUAACGCGUCUCCCUUCUAAGGAGAAGACUGCGGGUUCGAGUCCCGUACGGAACG [A14U C33U] | ≤ 0.5
GUUCCGUUGGCGUUAUGGUAACGCGUCUCCCUACUAAGGAGAAGACUGCGGGUUCGAGUCCCGUACGGAACG [A14U C33A] | 0.629
GUUCCGUUGGCGUUAUGGUAACGCGUCUCCCUCCUAAGGAGAAGACUGCGGGUUAGAGUCCUGUAUGGAACG [A14U C55A C62U C66U] | 0.553

Variant | yeast fitness
GUUCCGUUGGCGUUAUGGUAACGCGUCUCCCUCUUAAGGUGAAGACUGCCGGUUCGAGUCCCGUACGGAACG [A14U C34U A40U G50C] | ≤ 0.5
GUUCCGUUGGCGUUAUGGUAACGCGUCUCCCUACUAAGGAGAAGACUGCGGGUUCGAGUCCCGUACGGGACG [A14U C33A A69G] | 0.742
GUUCCGUUGGCGUUAUGGUAACGCGUCUCCCUCGUACGGAGAAGACUGCGGGUUCGAGUCCCGUACGGAACG [A14U C34G A37C] | ≤ 0.5
GUUCCGUUGGCGUUAUGGUAACGCGUCUCCAUCCUAAGGAGAAGACUGCGGGUUCGAGUCACGUACGGAACG [A14U C31A C61A] | ≤ 0.5
GUUCCGUUGGCGUUAUGGUAACGCGUCUCCCUCCUAAGGAGAAGACUGUGGAUUCGAGUCCCGUACGGAACG [A14U C49U G52A] | ≤ 0.5
GUUCCGUUGGCGUUAUGGUAACGCGUCUCCCUCCUAAGGAGAAGACUGGGGGUUCGAGUACCGUACGGAACG [A14U C49G C60A] | ≤ 0.5
GUUCCGUUGGCGUUAUGGUAACGCGUCUCUCUCCUAAGGAGAAGACUGCGGGAUCGAGUCCCGUACGGAACG [A14U C30U U53A] | ≤ 0.5
GUUCCGUUGGCGUUAUGGUAACGCGUCUCCCUCCUAAGGAGAAGACUGCGGGUUCGAGUCCCGUAAGGAACG [A14U C66A] | 0.508
GUUCCGUUGGCGUUAUGGUAACGCGUCUCCCUCCUAAGGAGAAGACUGCGGGUUCGAGUCCCGUAUGGAACG [A14U C66U] | 0.756
GUUCCGUUGGCGUUAUGGUAACGCGUCUCCCUCCUAAGGAGAAGACUGCGGGUUUGAGUCCCGUACGGAACG [A14U C55U] | ≤ 0.5
GUUCCGUUGGCGUUAUGGUAACGCGUCUCCCUCGUAAGGAGAUGAAUGCGGGUUCGAGUCCUGUACGGCACG [A14U C34G A43U C46A C62U A69C] | ≤ 0.5
GUUCCGUUGGCGUUAUGGUAACGCGUCUCCCUCUUAAGCAGAAGACUGCGGGUUCGAGUCCCGUACGGAACG [A14U C34U G39C] | 0.56
GUUCCGUUGGCGUUAUGGUAACGCGUCUCCGUCCUAAGGAGAAGACUGCGGGUUCGAGUCGCGUACGGGACG [A14U C31G C61G A69G] | ≤ 0.5
GUUCCGUUGGCGUUAUGGUAACGCGUCUCCCUCGUAAGGAGACGACUGCGGGUUCGAGUCCAGUACGGAUCG [A14U C34G A43C C62A A70U] | ≤ 0.5
GUUCCGUUGGCGUUAUGGUAACGCGUCUCCCUGCUAAGGAGCAGACUGUGGGUUGGAGUCCCGUACGGAACG [A14U C33G A42C C49U C55G] | ≤ 0.5
GUUCCGUUGGCGUUAUGGUAACGCGUCUCCCUCCUAAGGAGAAGACUGUGGGUCCGAGUCCCGUACGGAACG [A14U C49U U54C] | ≤ 0.5
GUUCCGUUGGCGUUAUGGUAACGCGUCUCCCUCGUAAGGAGAAGACUGCGGGUUCGAGUCACGUACGGAACG [A14U C34G C61A] | ≤ 0.5
GUUCCGUUGGCGUUAUGGUAACGCGUCUCCCUCCUAAGGAGAAGACUGCGGGUUCGAGUCUCGUACGGAACG [A14U C61U] | 0.591
GUUCCGUUGGCGUUAUGGUAACGCGUCUCCCUCCUAAGGAGAAGAGUGCGGGUUCGAGUCCCGUACGGAACG [A14U C46G] | 0.612
